Assay results: ChEMBL document CHEMBL5712901, “DOT1L inhibition blocks multiple myeloma cell proliferation by suppressing IRF4-MYC signaling” (2019)
Activity calls are given as the source filed them. No cut-off for these calls is given here.

Columns and labels:
RPMI-8226 [1] = test: Upregulation of HOXB6 gene in human RPMI-8226 cells at 1 uM for 6 days by; assay type: functional, cell-based; settings: time 6.0 day
MM1.S [2] = test: Upregulation of TLE1 gene in human MM1.S cells at 1 uM for 6 days by; assay type: functional, cell-based; settings: time 6.0 day
MM1.S [3] = test: Upregulation of MS4A4A gene in human MM1.S cells at 1 uM for 6 days by; assay type: functional, cell-based; settings: time 6.0 day
MM1.S [4] = test: Effect on human MM1.S cells assessed as change in IRF4 mRNA level at 1 uM for 6 days by qRT-PCR analysis; settings: time 6.0 day
MM1.S [5] = test: Induction of apoptosis in human MM1.S cells assessed as late apoptotic cells at 1 uM for 6 days by annexin-V based propidium iodide staining based flow cytometric analysis (reference value: 4.85%); assay type: functional; settings: time 6 day
RPMI-8226 [6] = test: Upregulation of IFN in human RPMI-8226 cells assessed as increase in ISG15 gene at 1 uM for 6 days by qRT-PCR analysis; settings: time 6.0 day
U-266 = test: Antiproliferative activity against human U-266 cells assessed as reduction in cell viability measured at 1 uM for 18 days; assay type: functional, cell-based; settings: time 18.0 day
KMS-12-BM [7] = test: Effect on human KMS-12-BM cells assessed as change in IRF4 mRNA level by qRT-PCR analysis; assay type: functional, cell-based
Method in brief: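 Basal MYC and IRF4 mRNA in untreated cells measured by qRT-PCR. Normalized to ACTB; mean of 3 replications ± SEM.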

MM1.S [8] = test: Upregulation of TP53I3 gene in human MM1.S cells at 1 uM for 6 days by; assay type: functional, cell-based; settings: time 6.0 day
RPMI-8226 [9] = test: Upregulation of SOAT2 gene in human RPMI-8226 cells at 1 uM for 6 days by; assay type: functional, cell-based; settings: time 6.0 day
RPMI-8226 [10] = test: Induction of apoptosis in human RPMI-8226 cells assessed as late apoptotic cells at 1 uM for 3 days by annexin-V based propidium iodide staining based flow cytometric analysis (reference value: 2.43%); assay type: functional; settings: time 3 day
MM1.S [11] = test: Upregulation of S100A10 gene in human MM1.S cells at 1 uM for 6 days by; assay type: functional, cell-based; settings: time 6.0 day
RPMI-8226 [12] = test: Induction of cell cycle arrest in human RPMI-8226 cells assessed as increase in accumulation of cells at G0 phase at 1 uM for 6 days; assay type: functional, cell-based; settings: time 6.0 day
Method in brief: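 Flow cytometric cell cycle analysis of RPMI-8226 and MM.1S cells treated with 1 μM DOT1L inhibitor or DMSO for 6 days. Sub-G1, G0-G1 and S phase populations scored. Summary is from 3 replications, mean ± SEM.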

MM1.S [13] = test: Upregulation of PYCARD gene in human MM1.S cells at 1 uM for 6 days by; assay type: functional, cell-based; settings: time 6.0 day
RPMI-8226 [14] = test: Upregulation of IFN in human RPMI-8226 cells assessed as increase in IFI44 gene at 1 uM for 6 days by qRT-PCR analysis; settings: time 6.0 day
MM1.S [15] = test: Upregulation of LRRC56 gene in human MM1.S cells at 1 uM for 6 days by; assay type: functional, cell-based; settings: time 6.0 day
MM1.S [16] = test: Antiproliferative activity against human MM1.S cells treated 3 days at 1 uM; assay type: functional, cell-based; settings: time 3.0 day
Method in brief: (§1)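 Cell lines in 6-well plates, 2 × 10^4 to 8 × 10^5 cells/well, exposed to DOT1L inhibitor at 0.25-1 μM or DMSO, with medium and drug refreshed every 3 days. Viability read with Cell Counting Kit-8 on a microplate reader. Values normalized to untreated cells; mean of 3 replications ± SEM.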

RPMI-8226 [17] = test: Induction of apoptosis in human RPMI-8226 cells assessed as necrotic cells at 1 uM for 6 days by annexin-V based propidium iodide staining based flow cytometric analysis (reference value: 3.92%); assay type: functional; settings: time 6 day
MM1.S [18] = test: Upregulation of NREP gene in human MM1.S cells at 1 uM for 6 days by; assay type: functional, cell-based; settings: time 6.0 day
RPMI-8226 [19] = test: Effect on human RPMI-8226 cells assessed as change in Myc mRNA level at 1 uM for 3 days by ChIP-qPCR analysis; assay type: functional, cell-based; settings: time 3.0 day
Method in brief: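 ChIP-qPCR for H3K79me2 at IRF4-MYC signaling genes after 1 μM inhibitor or DMSO for 3 days. Signal normalized to input DNA. An intergenic region 28 kb upstream of KLF2 served as negative control. Mean of 3 replications ± SEM.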

MM1.S [20] = test: Upregulation of CARD6 gene in human MM1.S cells at 1 uM for 6 days by; assay type: functional, cell-based; settings: time 6.0 day
MM1.S [21] = test: Upregulation of EMID1 gene in human MM1.S cells at 1 uM for 6 days by; assay type: functional, cell-based; settings: time 6.0 day
Method in brief: (§2)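 Human myeloma lines RPMI-8226 and MM.1S exposed to 1 μM DOT1L inhibitor, or DMSO, for 6 days. Whole-genome expression profiled on gene expression microarray.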

RPMI-8226 [22] = test: Upregulation of DDIT4L gene in human RPMI-8226 cells at 1 uM for 6 days by; assay type: functional, cell-based; settings: time 6.0 day; method in brief: as §2
RPMI-8226 [23] = test: Upregulation of IL13RA1 gene in human RPMI-8226 cells at 1 uM for 6 days by; assay type: functional, cell-based; settings: time 6.0 day
RPMI-8226 [24] = test: Induction of growth suppression in human RPMI-8226 cells assessed as reduction H3K79me3 at 1 uM for 3 days Western blot analysis; assay type: functional, cell-based; settings: time 3.0 day
Method in brief: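 RPMI-8226 cells treated with 1 μM DOT1L inhibitor or DMSO for 3 days. H3K79 methylation probed by Western blot with […].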

MM1.S [25] = test: Induction of apoptosis in human MM1.S cells assessed as necrotic cells at 1 uM for 6 days by annexin-V based propidium iodide staining based flow cytometric analysis (reference value: 0.16%); assay type: functional; settings: time 6 day
MM1.S [26] = test: Induction of apoptosis in human MM1.S cells assessed as viable cells at 1 uM for 3 days by annexin-V based propidium iodide staining based flow cytometric analysis (reference value: 94.3%); assay type: functional; settings: 72 h, time 3 day, read-out: Activity
MM1.S [27] = test: Upregulation of AMY1C gene in human MM1.S cells at 1 uM for 6 days by; assay type: functional, cell-based; settings: time 6.0 day
KMS-12-BM [28] = test: Effect on human KMS-12-BM cells assessed as decrease in MYC mRNA level at 1 uM for 6 days by qRT-PCR analysis; assay type: functional, cell-based; settings: time 6.0 day
Method in brief: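 qRT-PCR of MYC and IRF4 after 1 μM DOT1L inhibitor for 6 days. Normalized to ACTB; mean of 3 replications ± SEM.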

MM1.S [29] = test: Upregulation of ID2 gene in human MM1.S cells at 1 uM for 6 days by; assay type: functional, cell-based; settings: time 6.0 day
RPMI-8226 [30] = test: Upregulation of PRRT2 gene in human RPMI-8226 cells at 1 uM for 6 days by; assay type: functional, cell-based; settings: time 6.0 day
MM1.S [31] = test: Upregulation of BCL6 gene in human MM1.S cells at 1 uM for 6 days by; assay type: functional, cell-based; settings: time 6.0 day
MM1.S [32] = test: Upregulation of IFN in human MM1.S cells assessed as increase in IFI44 gene at 1 uM for 6 days by qRT-PCR analysis; settings: time 6.0 day
RPMI-8226 [33] = test: Upregulation of IFN in human RPMI-8226 cells assessed as increase in IFITM1 gene at 1 uM for 6 days by qRT-PCR analysis; assay type: functional, cell-based; settings: time 6.0 day
RPMI-8226 [34] = test: Antiproliferative activity against human RPMI-8226 cells treated 3 days at 1 uM; assay type: functional, cell-based; settings: time 3.0 day; method in brief: as §1

Structure (SMILES) | Activity (MM1.S [5]) [%] | Activity (RPMI-8226 [6]) | Activity (U-266) | Activity (KMS-12-BM [7]) | Activity (RPMI-8226 [10]) [%] | Activity (RPMI-8226 [12]) | Activity (RPMI-8226 [14]) | Activity (MM1.S [16]) | Activity (RPMI-8226 [17]) [%] | Activity (RPMI-8226 [19]) | Activity (RPMI-8226 [24]) | Activity (MM1.S [25]) [%] | viability at 1 µM (MM1.S [26]) [%] | Activity (KMS-12-BM [28]) | further results
CC(C)N(CCCNC(=O)Nc1ccc(C(C)(C)C)cc1)C[C@H]1O[C@@H](n2cc(Br)c3c(N)ncnc32)[C@H](O)[C@@H]1O | 11.7 | Active | Active | Active | 8.85 | Active | Active | Active | 4.83 | Active | Active | 0.21 | 92.3 | Active | Activity (RPMI-8226 [1]): Active; Activity (MM1.S [2]): Active; Activity (MM1.S [3]): Active; Activity (MM1.S [4]): Active; Activity (MM1.S [8]): Active; Activity (RPMI-8226 [9]): Active; Activity (MM1.S [11]): Active; Activity (MM1.S [13]): Active; Activity (MM1.S [15]): Active; Activity (MM1.S [18]): Active; Activity (MM1.S [20]): Active; Activity (MM1.S [21]): Active; Activity (RPMI-8226 [22]): Active; Activity (RPMI-8226 [23]): Active; Activity (MM1.S [27]): Active; Activity (MM1.S [29]): Active; Activity (RPMI-8226 [30]): Active; Activity (MM1.S [31]): Active
CC(C)N(C[C@H]1O[C@@H](n2cnc3c(N)ncnc32)[C@H](O)[C@@H]1O)[C@H]1C[C@@H](CCc2nc3cc(C(C)(C)C)ccc3[nH]2)C1 [PINOMETOSTAT] | 11.4 | Active | Active | Active | 9.83 | Active | Active | Active | 3.98 | Active | Active | 0.05 | 96.7 | Active | Activity (MM1.S [32]): Active; Activity (RPMI-8226 [33]): Active; Activity (RPMI-8226 [34]): Active
